High-throughput results (PubChem)
Most compounds without a hit are left out; they make up all but 2.1% or so of the library.
RanGTP-Impb inh: inhibitors of RanGTP-importin-beta interaction, primary screen, biochemical, FRET, CFP-Ran, YFP-importin-beta, homogeneous. hit rate 1.1% among 300,000. cell-free CFP-Ran/YFP-importin-beta FRET ratio. inhibition, % (test concentration not listed);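 active = more than half of the replicate wells show a fall in the fluorescence ratio signal beyond about 16%, limit read from the data, passing the limit was not always enough; inconclusive = exactly half of the replicate wells pass the set limit; inactive = fewer than half of replicates pass the limit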;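 note: 0% = DMSO wells and 100% = Ran loaded with GDP instead of GTP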
Runt-CBFb FRET: Runt domain-CBFb interaction inhibition; inhibition, % at 20 µM; hit rate 0.46% among 220,000; Cerulean-Runt/Venus-CBFb FRET ratio 530/480, 1 h; AID 1496;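 active = inhibition over about 50% at 20 µM in the single-dose screen, limit read from the data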;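 note: 0% = DMSO wells and 100% = excess unlabeled CBFb competitor control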
Target sequence (Q01196 whole entry, looked up, the tested form may be a part): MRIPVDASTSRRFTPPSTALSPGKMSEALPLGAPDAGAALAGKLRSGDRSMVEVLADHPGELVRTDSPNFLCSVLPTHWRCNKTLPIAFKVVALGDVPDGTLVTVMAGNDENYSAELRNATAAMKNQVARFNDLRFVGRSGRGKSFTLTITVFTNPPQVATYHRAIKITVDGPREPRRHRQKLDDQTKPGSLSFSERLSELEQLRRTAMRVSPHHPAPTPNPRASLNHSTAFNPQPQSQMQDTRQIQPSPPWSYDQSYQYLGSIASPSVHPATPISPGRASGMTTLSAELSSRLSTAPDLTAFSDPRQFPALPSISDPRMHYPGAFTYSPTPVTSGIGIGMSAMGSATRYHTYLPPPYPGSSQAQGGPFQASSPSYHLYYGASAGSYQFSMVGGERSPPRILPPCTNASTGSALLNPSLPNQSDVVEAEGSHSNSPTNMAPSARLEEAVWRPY
Target sequence (Q13951 whole entry, looked up, the tested form may be a part): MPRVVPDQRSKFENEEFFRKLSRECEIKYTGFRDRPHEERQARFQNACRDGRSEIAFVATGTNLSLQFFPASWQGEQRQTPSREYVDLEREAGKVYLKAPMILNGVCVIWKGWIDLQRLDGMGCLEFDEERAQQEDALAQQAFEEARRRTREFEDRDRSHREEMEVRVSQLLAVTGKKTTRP
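Measured by: fluorescence energy transfer, 422 nm excitation, 530/480 nm emission; test system: Cerulean-tagged RUNX1 Runt domain (FRET donor) fusion protein; buffer or medium: Tris pH 7.5 buffer with BSA; compound: one dose, 20 µM compound, 1% DMSO; times: two 1 h room-temperature incubations shielded from light; benchmarks: unlabeled CBFb 5 µM, positive control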
FAS TE block: inhibitors of human fatty acid synthase thioesterase domain; AID 602261; recombinant FAS-TE, OMFH fluorogenic substrate, fluorescence endpoint; inhibition, % at 15 µM; P49327; hit rate 0.67% among 360,000;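 active = compounds whose normalised, plate-corrected inhibition of enzyme fluorescence in the single-dose primary screen is 50% or more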;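 note: 0% = DMSO with enzyme and 100% = substrate without enzyme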
Calpain2 inh: calpain II (pig) inhibition | purified calpain II, fluorogenic peptide substrate, 30 min | inhibition, % at 16 µM | hit rate 0.37% among 220,000;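 active = inhibition above about 50%, limit read from the data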
Runt-SMMHC FRET: Runt domain-CBFb-SMMHC interaction inhibition | Q01196+Q13951 | Cerulean-Runt/Venus-CBFb-SMMHC FRET ratio 530/480, 1 h | inhibition, % at 20 µM | hit rate 0.74% among 220,000;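 active = mean inhibition across duplicate retests at 20 µM reaching about 50%, limit read from the data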;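 note: 0% = DMSO wells and 100% = wells with excess untagged CBFb-SMMHC; inhibitors lower the FRET ratio by blocking Runt binding to CBFb-SMMHC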
An asterisk follows results filed as active; i = inactive; u = inconclusive; x = no result given; + = active, no number.

SMILES	RanGTP-Impb inh	Runt-CBFb FRET	FAS TE block	Calpain2 inh	Runt-SMMHC FRET
O=C(Nc1ccc2nc(-c3ccco3)c(-c3ccco3)nc2c1)NC1CC1	61.7*	-17.1	-6.6	-163.7	-66.8
COc1ccc(NC(C)=O)cc1S(=O)(=O)Nc1ccc2c(c1)OCCO2	-3.2	0.4	-5.4	-25.9	-2.4
Cn1c2ccccc2c(=O)c2ccc(C#Cc3ccccn3)cc21	96.7*	x	x	x	x
COc1cc(C(=O)NCCCNc2nc3cc(C)c(C)cc3cc2C#N)cc(OC)c1OC	49.7*	x	-3.7	-293.8	18.4
Cc1cc(C(=O)Nc2ccc(N3CCCC3)c(Cl)c2)ccc1[N+](=O)[O-]	1.0	-2.2	39.4	50.1*	-0.6
CCOc1ccccc1C(=O)N[C@H](C(=O)Nc1cc(S(=O)(=O)N(C)C)ccc1OC)C(C)C	u	-1.3	8.1	7.1	-0.5
Cc1ccc2nc3c(cc(C(=O)NCc4ccccc4)c(=N)n3CCCn3ccnc3)c(=O)n2c1	x	x	-8.7	x	x
CCOC(=O)C1CN(S(=O)(=O)c2ccc(C)cc2)C1	-2.3	0.7	-4.1	52.9*	2.0
CC1CCCN(C(=O)c2sc3cc([N+](=O)[O-])ccc3c2Cl)C1 (centres undefined)	4.1	1.2	15.6	68.1*	-1.2
COc1ccc(OC)c(NC(=O)CNC(=O)c2ccc([N+](=O)[O-])cc2)c1	4.9	1.3	7.5	3.0	0.7
CCc1ccc(-c2cc(C(F)(F)F)n3nc(C(=O)Nc4c(C)nn(Cc5ccccc5C)c4C)cc3n2)s1	35.0*	7.1	31.4	-106.8	11.9
CCOC(=O)C1(Cc2cccc(OC)c2)CCN(Cc2cccnc2)CC1	55.5*	x	-0.1	-28.4	x
COc1ccc2nc(SCC(=O)NCc3ccc4c(c3)OCO4)[nH]c2c1	7.6	0.6	-1.2	-3.9	-1.5
CC1CCCC(C)N1C(=O)COC(=O)CCC1CCCC1 (centres undefined)	-0.5	x	-2.9	x	x
O=C(O)c1ccc(NS(=O)(=O)c2cccc(C(=O)Nc3ccc(Br)cc3)c2)cc1	-7.0	x	-0.5	x	x
CCOc1ccc(S(=O)(=O)N2CCCCC2)cc1NC(=O)c1ccccc1	x	x	19.4	x	x
COCCN(C(=O)Cn1c(C(F)(F)F)nc2ccccc21)c1c(N)n(Cc2ccccc2)c(=O)[nH]c1=O	0.6	x	-6.2	x	x
O=C(CN1C(=O)COc2ccc(S(=O)(=O)N3CCCCCC3)cc21)NCc1ccc(F)cc1	3.0	x	6.4	x	x
C=CCN(CC=C)Cc1cc(=O)oc2cc(C)c(Cl)cc12	x	x	19.4	x	x
Cc1ccc(CNC(=O)c2cc3c(=O)n4ccccc4nc3n(Cc3ccco3)c2=N)cc1	78.3*	88.3*	12.0	x	38.7
COc1ccc(OC)c(N2C(=O)CC(Cc3cc(C)cc(C)c3)C2=O)c1 (centres undefined)	31.2*	-5.2	4.8	-6.3	1.0
CC1=CC2=NC(=O)/C(=C\c3cccn3CCOc3cc(C)cc(C)c3)C(=N)N2O1	-0.1	-3.0	30.7	87.9*	-9.6
CCOC(=O)C1(Cc2cccc(OC)c2)CCN(Cc2ccccc2)CC1	u	-0.3	0.2	36.8	-4.1
COc1ccc(-c2cc(C(=O)N/N=C/c3ccc4c(c3)OCO4)c3ccccc3n2)c(OC)c1	-0.7	-1.9	50.8*	-44.6	-3.2
Fc1cccc(NC(=S)NCc2cccnc2)c1	1.3	2.2	-12.2	-12.3	-2.9
SMILES	RanGTP-Impb inh	Runt-CBFb FRET	FAS TE block	Calpain2 inh	Runt-SMMHC FRET
Cc1ccccc1OCCn1cc(/C=C(\C#N)C(=O)NCc2ccco2)c2ccccc21	10.3	-9.3	16.3	-29.1	63.2*
CC1CCc2c(sc(Nc3nc4c(F)cccc4s3)c2C(N)=O)C1 (centres undefined)	170.1*	127.3*	8.7	-29.0	85.8*
CCN(CC)c1ccc(/C=C(\C#N)c2ccccn2)cc1	44.6*	-21.2	21.4	9.6	-44.9
COc1cccc(C2=CC(c3ccccc3)n3nnnc3N2)c1 (centres undefined)	-30.8	-0.1	8.3	62.6*	-16.3
O=C(N/N=C/c1c(O)n(-c2ccc(Cl)cn2)c(=O)c2ccccc12)C1CC1	2.4	-14.0	-10.4	-16.1	-65.2
CCn1cc(Br)c(C(=O)Nc2ccc(Cl)c(Cl)c2)n1	57.2*	-3.5	17.1	7.1	2.8
COc1ccc(-n2c(CN3CCN(c4ccccc4OC)CC3)nc3ccc([N+](=O)[O-])cc3c2=O)c(OC)c1	-5.8	x	32.0	x	x
CN(C)NC(=S)Nc1ccc2nc(-c3ccccn3)c(-c3ccccn3)nc2c1	48.4*	2.7	-3.9	-107.1	-189.0
Cc1ccc(/C=C2/C(=O)N=C(N)N2C)s1	-4.9	-1.8	-22.3	-7.7	-2.5
O=C1c2ccccc2C(=O)C1(CO)c1ccc(OC(F)F)cc1	3.4	x	-5.8	x	x
CC1CCN(C(=O)CSc2nc3c(c(=O)n2C)SC(C)C3)CC1 (centres undefined)	8.4	x	-2.8	x	x
NC(=O)C1CCN(c2nc(-c3ccccc3C(F)(F)F)cs2)CC1	x	x	-2.1	x	x
CCO[C@@H]1OC(C(N)=O)=C[C@H](c2ccc(C(F)(F)F)cc2)[C@H]1CCCO	23.7*	-1.6	-12.3	-8.3	1.4
O=C(O)CCC(=O)Nc1ccc(Br)c(Cl)c1	-2.5	99.5*	-3.8	16.4	2.8
COc1ccc(CCNC(=O)C(=O)NCCC2CCCCN2S(=O)(=O)c2ccccc2)cc1 (centres undefined)	-2.4	x	13.1	x	x
Cc1cccn2c(=O)c3cc(C(=O)NC(C)c4ccccc4)c(=N)n(CCCn4ccnc4)c3nc12 (centres undefined)	+	38.0	-10.2	-320.9	88.1*
COc1ccc(Cl)cc1S(=O)(=O)N1CCN(c2ccc(F)cc2)CC1	1.2	0.9	33.5	-6.0	3.4
C=CCn1c(SCC(=O)Nc2ccc(N3CCOCC3)cc2)nnc1-c1ccco1	4.4	x	-3.8	x	x
CCCn1c(C)cc(C(=O)CN2C(=O)c3cccc(N)c3C2=O)c1C	x	19.1	-3.0	-238.8	57.2*
O=S(=O)(Nc1nc2ccccc2nc1N1CCN(c2ccccn2)CC1)c1ccc(Cl)cc1	x	33.5	7.7	24.4	104.4*
CCCCCCc1cc2cc(C(N)=O)c(=N)oc2cc1O	168.1*	19.5	x	i	59.0*
CN(C)/C=N/C1=C(C#N)C(c2ccc(Br)cc2)c2ccc3ccccc3c2O1 (centres undefined)	21.2*	x	26.0	x	x
CC(=O)c1cc(-c2ccccc2)n(CC(=O)Nc2cccc(C)c2)c1C	3.5	0.6	11.4	2.1	-3.7
N#Cc1ccncc1S(=O)c1ccc(Cl)cc1 (centres undefined)	-1.0	x	-4.2	x	x
COC1c2ccccc2C(=O)N1Cc1ccc(F)cc1 (centres undefined)	0.0	x	-6.0	x	x
O=C(Cc1nc2ccccc2s1)c1ccc(O)cc1O	0.0	35.7	x	-41.9	114.0*
Cc1ccc(C(=O)/C=C/c2c[nH]c3ccccc23)cc1	54.2*	9.5	1.5	10.2	4.6
C/C(=N\NC(=O)CC#N)c1cc2ccc(O)cc2oc1=O	1.9	20.3	-25.6	i	91.9*
O=C(CN1CCCCC1)Nc1ccc(C(F)(F)F)cc1Cl	-0.5	-1.6	20.1	11.8	-3.3
CC(NC(=O)OCc1ccccc1)C(=O)Oc1cc2oc(=O)cc(-c3ccccc3)c2cc1Cl (centres undefined)	-5.9	18.9	34.2	-224.9	60.1*
